Assay results gathered from unrelated publications.
Target: Receptor tyrosine-protein kinase erbB-3 (ERBB3, Homo sapiens, UniProt P21860)

C[C@@H](c1ccc(-n2cnc3c(N)ncnc32)cc1)N1CCc2nn(C)c(Cc3ccccc3)c2C1=O  remaining binding (binding, competition with immobilised ligand; 0.1 µM): 55%
C[C@H](NC(=O)c1cnc2n1[C@](C)(Cc1ccc(C#N)cc1)C(=O)N2c1cc(Cl)c(F)c(Cl)c1)C(=O)NC1(c2ccccn2)CC1  remaining binding (cell-free assay, competition with immobilised ligand; 1 µM): 100%
O=C(c1ccc(Nc2ncc(Cl)c(-c3ccc(Cl)s3)n2)cc1)N1CCC(N2CCCC2)CC1  remaining binding (binding, competition with immobilised ligand; 1 µM): 100%
CCOC(=O)c1cc2cc(-c3cc(C(=O)NCc4ccc(C(=O)O)cc4)nn3C)ccc2[nH]1  remaining binding (cell-free assay, competition with immobilised ligand; 0.1 µM): 81%
COc1ncc2cc3ccccc3nc2c1C#N  remaining binding (cell-free assay, competition with immobilised ligand; 5 µM): 76%
c1cnn2ncc(-c3ccnc(N4CCC45COC5)n3)c2c1  remaining binding (binding; 1 µM): 86%
Cc1cnc(Nc2ccc(C(=O)N3CCC(N4CCCC4)CC3)cc2)nc1-c1cc2ccccc2s1  remaining binding (binding, competition with immobilised ligand; 1 µM): 89%
Nc1ncc2c(n1)-c1c([nH]c3ccc(C#CC4CC4)cc13)CCCC2  remaining binding (binding, competition with immobilised ligand; 1 µM): 100%
N[C@H]1CCN(c2nccc(-c3cnn4ncccc34)n2)C1  remaining binding (binding; 1 µM): 97%
O=C(NCC1CCOCC1)c1n[nH]cc1NC(=O)c1c(F)cccc1F  remaining binding (binding, competition with immobilised ligand; 1 µM): 73%
CC1CCCN1c1nccc(-c2cnn3ncccc23)n1 (stereo not shown)  remaining binding (binding; 1 µM): 100%
CCCOc1ccc([C@H]2[C@H](C(=O)O)[C@@H](c3ccc4c(c3)OCO4)CN2CC(=O)Nc2c(CC)cccc2CC)cc1  remaining binding (cell-free assay, competition with immobilised ligand; 1 µM): 78%
COc1cnc(Nc2cccc(S(N)(=O)=O)c2)nc1N1CCN(c2ccccc2)C(=O)C1  remaining binding (binding, competition with immobilised ligand; 1 µM): 98%
C[C@H]1CCN(c2nccc(-c3cnn4ncccc34)n2)C1  remaining binding (binding; 1 µM): 100%
FC(F)(F)Oc1cccc(-c2cnc3ccc(-c4ccncc4)nn23)c1  remaining binding (cell-free assay, competition with immobilised ligand; 5 µM): 19%
CN(C)c1nccc(-c2cnn3ncccc23)n1  remaining binding (binding; 1 µM): 87%
Cc1noc([C@H]2C[C@@H](c3ccc(C(F)(F)F)cc3)CN(C(=O)N3CCS(=O)(=O)C3)C2)n1  remaining binding (cell-free assay, competition with immobilised ligand; 1 µM): 100%
c1cncc(-c2cccc(Nc3nccc(NC4CCCCC4)n3)c2)c1  remaining binding (binding, competition with immobilised ligand; 10 µM): 84%
COc1ccc2c(c1)O[C@H](c1ccc(OC)c(OC)c1)C[C@@H]2NC(=O)C1(c2ccc3c(c2)OC(F)(F)O3)CC1  remaining binding (cell-free assay, competition with immobilised ligand; 1 µM): 92%
O=C(NCCCN1CCOCC1)c1ccc(Nc2ncc(Cl)c(-c3ccc(Cl)s3)n2)cc1  remaining binding (binding, competition with immobilised ligand; 1 µM): 91%
F[C@@H]1CCN(c2nccc(-c3cnn4ncccc34)n2)C1  remaining binding (binding; 1 µM): 100%
O=C(Nc1ccc(Oc2ccc(F)cc2)cc1)N1CCc2ncccc2[C@H]1c1ccc(F)cc1  remaining binding (cell-free assay, competition with immobilised ligand; 1 µM): 100%
